ChEMBL document CHEMBL1165982, “Induction of G(2)/M phase arrest and apoptosis by oridonin in human laryngeal carcinoma cells” (J Nat Prod, 2010)
The source made the active and inactive calls. No cut-off for these calls is given here.

Key:
HEp-2 [1] = assay: Induction of apoptosis in human Hep2 cells assessed as increase in phospho-cdc2 (Tyr15) level at 36 uM from 6 to 24 hrs by Western blot analysis; format: functional, cell-based
Summary of the method: (§1)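 Treatment: 36 µM for 0, 6, 12 or 24 h, alone or with 2.5 mM N-acetylcysteine or 500 U/mL catalase. Lysis 60 min at 4 °C in Hepes pH 7.4/1% Triton X-100 with phosphatase and protease inhibitors, spin 13000g. Lysates run on 12% SDS-PAGE, blotted to nitrocellulose, probed with polyclonal antibodies, HRP/DAB detection. Representative of ≥3 experiments.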

HEp-2 [2] = assay: Induction of apoptosis in human Hep2 cells assessed as accumulation in G2/M phase using PI staining at 36 uM after 24 hrs by flow cytometeric analysis in presence of N-acetyl-cysteine ROS scavenger; format: functional
Summary of the method: (§2)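 HEp-2 cells were pretreated 1 h with 2.5 mM N-acetylcysteine, then co-incubated with 36 µM for 24 h. They were then fixed in 70% ethanol (≥12 h, 4 °C) and stained on ice in the dark for 30 min with 50 µg/mL PI and 1 mg/mL RNase A. G2/M and subG1 fractions were read by flow cytometry, ≥10 000 cells counted. n = 3.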

HEp-2 [3] = assay: Induction of apoptosis in human Hep2 cells assessed as accumulation in subG1 phase using PI staining by flow cytometeric analysis; format: functional
Summary of the method: (§3)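 ATCC HEp-2 in RPMI-1640 with 10% FBS at 37 °C, 5% CO2, exposed to 36 µM for 0, 6, 12 or 24 h. 1 × 10^6 cells were fixed in 70% ethanol at 4 °C for at least 12 h, then stained on ice in the dark for 30 min with 50 µg/mL PI plus 1 mg/mL RNase A. Read by flow cytometry, ≥10 000 cells per sample. SubG1 counted as the apoptotic fraction. n = 3.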

HEp-2 [4] = assay: Induction of apoptosis in human Hep2 cells assessed as decrease in cdc2 level at 36 uM after 24 hrs by Western blot analysis; format: functional, cell-based; settings: TDE = time-dependent effect; summary of the method: as §1
HEp-2 [5] = assay: Induction of apoptosis in human Hep2 cells assessed as decrease in cyclin B level at 36 uM after 24 hrs by Western blot analysis; format: functional, cell-based; settings: TDE = time-dependent effect; summary of the method: as §1
HEp-2 [6] = assay: Induction of apoptosis in human Hep2 cells assessed as morphological changes at 36 uM after 24 hrs by microscopy; format: functional, cell-based
HEp-2 [7] = assay: Cell cycle arrest in human Hep2 cells assessed as accumulation at G2/M phase at 36 uM after 6 hrs using propidium iodide staining by flow cytometry; format: functional; summary of the method: as §3
HEp-2 [8] = assay: Induction of apoptosis in human Hep2 cells assessed as decrease in cyclin B level at 36 uM after 24 hrs by Western blot analysis in presence of NAC; format: functional, cell-based; summary of the method: as §1
HEp-2 [9] = assay: Cell cycle arrest in human Hep2 cells assessed as accumulation at G2/M phase at 36 uM after 24 hrs using propidium iodide staining by flow cytometry; format: functional; summary of the method: as §3
HEp-2 [10] = assay: Induction of ROS generation in human Hep2 cells assessed as ratio of DCF-positive cells at 36 uM after 12 hrs relative to control; format: functional
Summary of the method: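 Cells exposed to 36 µM for 0, 3, 6, 12 or 24 h, then loaded with DCF-DA (10 mM as printed) for 15 min at 37 °C. Harvested, resuspended in PBS and read by flow cytometry (ex 480 nm, em 525 nm). Result given as % DCF-positive cells. n = 3.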

HEp-2 [11] = assay: Induction of apoptosis in human Hep2 cells assessed as caspase activated DNase level at 36 uM after 24 hrs by Western blot analysis in presence of CAT; format: functional, cell-based; summary of the method: as §1
HEp-2 [12] = assay: Induction of apoptosis in human Hep2 cells assessed as decrease in Bcl-2 at 36 uM after 24 hrs by Western blot analysis in presence of CAT; format: functional, cell-based; summary of the method: as §1
HEp-2 [13] = assay: Induction of apoptosis in human Hep2 cells at 36 uM after 24 hrs by MTT assay in presence of z-DEVD-fmk caspase 3 inhibitor; format: functional, cell-based
Summary of the method: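 HEp-2 cells in RPMI-1640 with 10% FBS at 37 °C, 5% CO2, seeded at 1.2 × 10^4 cells/well and grown 24 h. Pretreated 1 h with z-DEVD-fmk (5 µM, line 1) or z-VAD-fmk (10 µM, line 2), then exposed to 36 µM agent for 24 h, with DMSO below 0.05%. Cell inhibitory ratio read by MTT; n = 3, mean ± SD.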

HEp-2 [14] = assay: Induction of apoptosis in human Hep2 cells assessed as decrease in Bcl-2 at 36 uM after 12 hrs by Western blot analysis; format: functional, cell-based; settings: in the assay text read “after 24 hrs” for “after 12 hrs”; summary of the method: as §1
HEp-2 [15] = assay: Induction of ROS generation in human Hep2 cells assessed as ROS level at 36 uM after 24 hrs in presence of N-acetyl-cysteine ROS scavenger; format: functional
Summary of the method: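 ROS read as % DCF-positive cells after 24 h co-incubation of 36 µM with 2.5 mM N-acetylcysteine. DCF-DA loading 15 min at 37 °C; flow cytometry at ex 480 / em 525 nm. n = 3.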

HEp-2 [16] = assay: Induction of apoptosis in human Hep2 cells assessed as cleaved caspase 3 level at 36 uM after 24 hrs by Western blot analysis in presence of CAT; format: functional, cell-based; summary of the method: as §1
HEp-2 [17] = assay: Induction of apoptosis in human Hep2 cells assessed as accumulation in subG1 phase using PI staining at 36 uM after 24 hrs by flow cytometeric analysis in presence of N-acetyl-cysteine ROS scavenger; format: functional; summary of the method: as §2
HEp-2 [18] = assay: Induction of apoptosis in human Hep2 cells assessed as increase in pro-apoptotic Bax protein at 36 uM after 6 hrs by Western blot analysis; format: functional, cell-based; summary of the method: as §1
HEp-2 [19] = assay: Induction of apoptosis in human Hep2 cells assessed as fragmented DNA using acridine orange staining at 36 uM after 24 hrs by microscopic analysis in presence of N-acetyl-cysteine ROS scavenger; format: functional, cell-based
HEp-2 [20] = assay: Induction of apoptosis in human Hep2 cells assessed as increase in p21/WAF1 level at 36 uM after 24 hrs by Western blot analysis; format: functional, cell-based; summary of the method: as §1
HEp-2 [21] = assay: Induction of apoptosis in human Hep2 cells assessed as decrease in cdc2 level at 36 uM after 24 hrs by Western blot analysis in presence of NAC; format: functional, cell-based; summary of the method: as §1
HEp-2 [22] = assay: Induction of apoptosis in human Hep2 cells assessed as apoptotic bodies using acridine orange staining at 36 uM after 24 hrs by microscopic analysis in presence of N-acetyl-cysteine ROS scavenger; format: functional, cell-based
HEp-2 [23] = assay: Induction of apoptosis in human Hep2 cells assessed as increase in AIF level at 36 uM after 24 hrs by Western blot analysis in presence of CAT; format: functional, cell-based; summary of the method: as §1
HEp-2 [24] = assay: Cytotoxicity against human Hep2 cells after 24 hrs by MTT assay; format: functional, cell-based; settings: HEp-2, 24 h
Summary of the method: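 Cells seeded at 1.2 × 10^4 per well in 96-well plates, grown 24 h, then treated over 10.7–81 µM for 6, 12, 24, 36 or 48 h. Viability read by MTT. DMSO kept below 0.05%. IC50 taken at 24 h.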

HEp-2 [25] = assay: Induction of apoptosis in human Hep2 cells assessed as increase in phospho-cdc25C (ser216) level at 36 uM from 6 to 24 hrs by Western blot analysis in presence of NAC; format: functional, cell-based; summary of the method: as §1

## C=C1C(=O)[C@]23[C@H](O)[C@H]1CC[C@H]2[C@@]12CO[C@]3(O)[C@@H](O)[C@@H]1C(C)(C)CC[C@@H]2O [ORIDONIN]
HEp-2 [1]
  Activity: Active
HEp-2 [2]
  Activity: 14%
HEp-2 [3]
  Activity: 26.57%
HEp-2 [4]
  Activity: tde
HEp-2 [5]
  Activity: tde
HEp-2 [6]
  Activity: Active
HEp-2 [7]
  Activity: 32.84%
HEp-2 [8]
  Activity: inactive
HEp-2 [9]
  Activity: 25.84%
HEp-2 [10]
  Activity: 24.21%
HEp-2 [11]
  Activity: inactive
HEp-2 [12]
  Activity: inactive
HEp-2 [13]
  Activity: inactive
HEp-2 [14]
  Activity: Active
HEp-2 [15]
  Activity: 4.41%
HEp-2 [16]
  Activity: inactive
HEp-2 [17]
  Activity: 3.39%
HEp-2 [18]
  Activity: Active
HEp-2 [19]
  Activity: inactive
HEp-2 [20]
  Activity: inactive
HEp-2 [21]
  Activity: inactive
HEp-2 [22]
  Activity: inactive
HEp-2 [23]
  Activity: inactive
HEp-2 [24]
  IC50: 37.1 µM
HEp-2 [25]
  Activity: inactive
